Measured values taken from ChEMBL document CHEMBL3425486, “Lathyrol diterpenes as modulators of P-glycoprotein dependent multidrug resistance: structure-activity relationship studies on Euphorbia factor L3 derivatives” (J Med Chem, 2015).

How the values were obtained:
NCI/ADR-RES = test: Inhibition of P-gp in human MCF7/ADR cells assessed as reversal of multidrug resistance at 10 uM by measuring ratio of EC50(adriamycin)/EC50(adriamycin + compound) after 48 hrs by SRB colorimetric assay; type: cell-based
[1] = biological target: T1, ATP-dependent translocase ABCB1 (Homo sapiens, UniProt P08183); test: Inhibition of P-gp in human MCF7/ADR cells assessed as side scatter count of cells at 20 uM pre-treated for 1 hr at 37 degC followed by incubation with Rh123 for 1 hr by flow cytometry (reference value: 100.6 No unit); type: cell-based; details: nci/adr-res
T1 sequence (P08183 whole entry): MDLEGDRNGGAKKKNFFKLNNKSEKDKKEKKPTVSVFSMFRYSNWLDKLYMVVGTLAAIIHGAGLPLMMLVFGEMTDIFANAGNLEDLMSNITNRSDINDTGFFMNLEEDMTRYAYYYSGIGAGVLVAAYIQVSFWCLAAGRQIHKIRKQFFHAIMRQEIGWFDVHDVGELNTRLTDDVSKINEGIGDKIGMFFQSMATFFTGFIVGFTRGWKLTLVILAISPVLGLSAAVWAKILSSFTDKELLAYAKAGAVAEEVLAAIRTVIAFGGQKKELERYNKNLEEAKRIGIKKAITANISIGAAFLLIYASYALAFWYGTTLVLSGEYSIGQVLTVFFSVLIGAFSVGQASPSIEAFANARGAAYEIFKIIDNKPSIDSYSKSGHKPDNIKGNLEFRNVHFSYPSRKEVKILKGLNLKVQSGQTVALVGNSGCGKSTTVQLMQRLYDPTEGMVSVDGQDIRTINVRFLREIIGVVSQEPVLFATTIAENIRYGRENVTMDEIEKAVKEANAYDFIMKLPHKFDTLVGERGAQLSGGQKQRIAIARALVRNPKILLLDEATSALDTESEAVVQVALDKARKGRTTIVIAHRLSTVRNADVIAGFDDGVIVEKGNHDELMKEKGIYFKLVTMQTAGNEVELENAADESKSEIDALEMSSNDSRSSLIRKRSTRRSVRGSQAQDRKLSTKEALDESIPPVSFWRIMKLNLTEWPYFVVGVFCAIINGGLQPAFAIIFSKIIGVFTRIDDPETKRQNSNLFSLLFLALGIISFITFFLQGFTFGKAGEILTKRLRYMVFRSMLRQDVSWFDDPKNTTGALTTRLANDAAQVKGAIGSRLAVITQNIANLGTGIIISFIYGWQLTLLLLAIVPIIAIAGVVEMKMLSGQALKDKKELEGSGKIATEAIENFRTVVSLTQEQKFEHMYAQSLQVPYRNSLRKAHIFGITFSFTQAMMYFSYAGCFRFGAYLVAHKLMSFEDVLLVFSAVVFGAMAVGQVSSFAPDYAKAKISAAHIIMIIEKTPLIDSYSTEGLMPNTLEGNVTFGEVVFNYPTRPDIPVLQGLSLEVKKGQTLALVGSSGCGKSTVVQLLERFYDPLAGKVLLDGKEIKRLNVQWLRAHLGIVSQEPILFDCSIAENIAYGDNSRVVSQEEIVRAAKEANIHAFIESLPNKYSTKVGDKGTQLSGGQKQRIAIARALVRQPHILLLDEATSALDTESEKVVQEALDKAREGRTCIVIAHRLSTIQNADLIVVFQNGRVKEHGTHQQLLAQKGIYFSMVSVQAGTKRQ

[2] = biological target: T1, ATP-dependent translocase ABCB1; test: Inhibition of P-gp in human MCF7/ADR cells assessed as reversal of multidrug resistance by measuring relative enhancement intensity for adriamycin-induced cytotoxicity at 10 uM after 48 hrs by SRB colorimetric assay; type: cell-based; set-up: scale not given: the % may be the effect or the level left; details: nci/adr-res
[3] = biological target: T1, ATP-dependent translocase ABCB1; test: Inhibition of P-gp in human MCF7/ADR cells assessed as forward scatter count of cells at 20 uM pre-treated for 1 hr at 37 degC followed by incubation with Rh123 for 1 hr by flow cytometry (reference value: 142.5 No unit); type: cell-based; details: nci/adr-res
[4] = biological target: T1, ATP-dependent translocase ABCB1; test: Inhibition of P-gp in human MCF7/ADR cells assessed as peak fluorescence intensity of cells at 20 uM pre-treated for 1 hr at 37 degC followed by incubation with Rh123 for 1 hr by flow cytometry (reference value: 87.3 No unit); type: cell-based; details: nci/adr-res
[5] = biological target: T1, ATP-dependent translocase ABCB1; test: Inhibition of P-gp in human MCF7/ADR cells assessed as mean fluorescence intensity of cells at 20 uM pre-treated for 1 hr at 37 degC followed by incubation with Rh123 for 1 hr by flow cytometry (reference value: 108.1 +/- 43.9 No unit); type: cell-based; details: nci/adr-res
[6] = biological target: T1, ATP-dependent translocase ABCB1; test: Inhibition of P-gp in human MCF7/ADR cells assessed as side scatter count of cells at 10 uM pre-treated for 1 hr at 37 degC followed by incubation with Rh123 for 1 hr by flow cytometry (reference value: 100.6 No unit); type: cell-based; details: nci/adr-res
[7] = biological target: T1, ATP-dependent translocase ABCB1; test: Inhibition of P-gp in human MCF7/ADR cells assessed as forward scatter count of cells at 10 uM pre-treated for 1 hr at 37 degC followed by incubation with Rh123 for 1 hr by flow cytometry (reference value: 142.5 No unit); type: cell-based; details: nci/adr-res
[8] = biological target: T1, ATP-dependent translocase ABCB1; test: Inhibition of P-gp in human MCF7/ADR cells assessed as peak fluorescence intensity of cells at 10 uM pre-treated for 1 hr at 37 degC followed by incubation with Rh123 for 1 hr by flow cytometry (reference value: 87.3 No unit); type: cell-based; details: nci/adr-res
[9] = biological target: T1, ATP-dependent translocase ABCB1; test: Inhibition of P-gp in human MCF7/ADR cells assessed as peak fluorescence intensity of cells at 2 uM pre-treated for 1 hr at 37 degC followed by incubation with Rh123 for 1 hr by flow cytometry (reference value: 87.3 No unit); type: cell-based; details: nci/adr-res
[10] = biological target: T1, ATP-dependent translocase ABCB1; test: Inhibition of P-gp in human MCF7/ADR cells assessed as forward scatter count of cells at 2 uM pre-treated for 1 hr at 37 degC followed by incubation with Rh123 for 1 hr by flow cytometry (reference value: 142.5 No unit); type: cell-based; details: nci/adr-res
MCF7 = test: Cytotoxicity against human MCF7 cells assessed as reduction in cell viability after 48 hrs by SRB colorimetric assay; type: functional, cell-based; details: MCF7, 48 h
Method in brief: (§1)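 MCF-7 from ATCC and its stepwise ADR-selected resistant subline, grown in RPMI-1640 with 10% FBS and penicillin/streptomycin at 37 °C, 5% CO2. 1 × 10^4 cells/well exposed to graded compound concentrations for 48 h. Cells fixed with 10% TCA, stained with 0.4% SRB in 1% acetic acid, dye extracted with 10 mM Tris base, OD read at 490 nm. Taxol positive control.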

[11] = biological target: T1, ATP-dependent translocase ABCB1; test: Inhibition of P-gp in human MCF7/ADR cells assessed as side scatter count of cells at 2 uM pre-treated for 1 hr at 37 degC followed by incubation with Rh123 for 1 hr by flow cytometry (reference value: 100.6 No unit); type: cell-based; details: nci/adr-res
[12] = biological target: T1, ATP-dependent translocase ABCB1; test: Inhibition of P-gp in human MCF7/ADR cells assessed as mean fluorescence intensity of cells pre-treated for 1 hr at 37 degC followed by incubation with Rh123 for 1 hr by flow cytometry; type: cell-based; details: nci/adr-res
[13] = biological target: T1, ATP-dependent translocase ABCB1; test: Inhibition of P-gp in human MCF7/ADR cells assessed as mean fluorescence intensity of cells at 10 uM pre-treated for 1 hr at 37 degC followed by incubation with Rh123 for 1 hr by flow cytometry (reference value: 108.1 +/- 43.9 No unit); type: cell-based; details: nci/adr-res
[14] = Cytotoxicity against human MCF7/ADR cells assessed as reduction in cell viability after 48 hrs by SRB colorimetric assay; type: functional, cell-based; details: NCI/ADR-RES; method in brief: as §1
[15] = biological target: T1, ATP-dependent translocase ABCB1; test: Inhibition of P-gp in human MCF7/ADR cells assessed as mean fluorescence intensity of cells at 2 uM pre-treated for 1 hr at 37 degC followed by incubation with Rh123 for 1 hr by flow cytometry (reference value: 108.1 +/- 43.9 No unit); type: cell-based; details: nci/adr-res
[16] = Inhibition of P-gp in human MCF7/ADR cells assessed as reversal of multidrug resistance at 10 uM by measuring EC50 for adriamycin-induced cytotoxicity after 48 hrs by SRB colorimetric assay; details: nci/adr-res
[17] = Lipophilicity, log P of the compound; type: physicochemical; details: octanol/water

SMILES: COc1ccc(CCN(C)CCCC(C#N)(c2ccc(OC)c(OC)c2)C(C)C)cc1OC (stereo unspecified)
- Ratio EC50 (NCI/ADR-RES): 7.1
- Activity [1]: 92.2
- Activity [2]: 8.4%
- Activity [3]: 137.4
- Activity [4]: 157.1
- Flu intensity [5]: 170

SMILES: C=C1CC[C@H]2[C@@H](/C=C(\C)C(=O)[C@@]3(O)C[C@H](C)[C@H](OC(=O)CC)[C@@H]3[C@H]1OC(=O)Cc1cccc3ccccc13)C2(C)C
- Activity [6]: 101.2
- Activity [7]: 137.9
- Activity [8]: 188.2
- Ratio EC50 (NCI/ADR-RES): 28.6
- Activity [9]: 143.5
- Activity [10]: 138.5
- Activity [1]: 100.9
- IC50 (MCF7): 9.73 µM
- Activity [11]: 94.8
- Activity [2]: 14.4%
- Activity [3]: 131.4
- inhibition (INH) [12]: Dose-dependent effect
- Flu intensity [13]: 167.8
- Activity [4]: 235.8
- IC50 [14]: 75.7 µM
- Flu intensity [15]: 149.4
- Flu intensity [5]: 204.6

SMILES: C=C1CC[C@H]2[C@@H](/C=C(\C)C(=O)[C@@]3(O)C[C@H](C)[C@H](O)[C@@H]3[C@H]1OC(=O)Cc1cccc3ccccc13)C2(C)C
- Activity [6]: 102.2
- Activity [7]: 148.5
- Activity [8]: 196.8
- Ratio EC50 (NCI/ADR-RES): 16
- Activity [9]: 131.1
- Activity [10]: 134.9
- Activity [1]: 94.2
- IC50 (MCF7): 10.5 µM
- Activity [11]: 96.3
- Activity [2]: 15.5%
- Activity [3]: 138.7
- Flu intensity [13]: 168.1
- Activity [4]: 205.9
- IC50 [14]: 33.7 µM
- Flu intensity [15]: 141.1
- Flu intensity [5]: 182.1

SMILES: C=C1CC[C@H]2[C@@H](/C=C(\C)C(=O)[C@@]3(O)C[C@H](C)[C@H](OC(=O)c4ccccc4)[C@@H]3[C@H]1OC(=O)c1ccccc1)C2(C)C
- Activity [6]: 104.4
- Activity [7]: 144.5
- Activity [8]: 215.4
- Ratio EC50 (NCI/ADR-RES): 34.4
- Activity [9]: 215.4
- Activity [10]: 146.8
- Activity [1]: 102
- IC50 (MCF7): 13.2 µM
- Activity [11]: 102.7
- Activity [2]: 23.9%
- Activity [3]: 148.1
- Flu intensity [13]: 204.8
- Activity [4]: 196.8
- IC50 [14]: 63.8 µM
- Flu intensity [15]: 197.5
- Flu intensity [5]: 204.8

SMILES: C=C1CC[C@H]2[C@@H](/C=C(\C)C(=O)[C@@]3(O)C[C@H](C)[C@H](OC(=O)CCCCC)[C@@H]3[C@H]1OC(=O)CCCCC)C2(C)C
- Ratio EC50 (NCI/ADR-RES): 1.9
- EC50 [16]: 18.51 µM
- IC50 (MCF7): 47.1 µM
- Activity [2]: 5.8%
- IC50 [14]: > 100 µM

SMILES: C=C1CC[C@H]2[C@@H]([C@@H]3O[C@]4(C[C@H](C)[C@H](OC(C)=O)[C@@H]4[C@H]1OC(C)=O)C(=O)[C@H]3C)C2(C)C
- Ratio EC50 (NCI/ADR-RES): 10.7
- logP [17]: 3.4
- EC50 [16]: 3.23 µM
- IC50 (MCF7): 12.7 µM
- Activity [2]: 13%
- IC50 [14]: > 100 µM
